As usually defined, the pKi is the negative decadic logarithm of the Ki, by convention in mol/L. A higher pKi goes with a small Ki.

The target of assay [1] is T1, Fatty-acid amide hydrolase 1 (Rattus norvegicus) (UniProt P97612).
T1 sequence (whole entry): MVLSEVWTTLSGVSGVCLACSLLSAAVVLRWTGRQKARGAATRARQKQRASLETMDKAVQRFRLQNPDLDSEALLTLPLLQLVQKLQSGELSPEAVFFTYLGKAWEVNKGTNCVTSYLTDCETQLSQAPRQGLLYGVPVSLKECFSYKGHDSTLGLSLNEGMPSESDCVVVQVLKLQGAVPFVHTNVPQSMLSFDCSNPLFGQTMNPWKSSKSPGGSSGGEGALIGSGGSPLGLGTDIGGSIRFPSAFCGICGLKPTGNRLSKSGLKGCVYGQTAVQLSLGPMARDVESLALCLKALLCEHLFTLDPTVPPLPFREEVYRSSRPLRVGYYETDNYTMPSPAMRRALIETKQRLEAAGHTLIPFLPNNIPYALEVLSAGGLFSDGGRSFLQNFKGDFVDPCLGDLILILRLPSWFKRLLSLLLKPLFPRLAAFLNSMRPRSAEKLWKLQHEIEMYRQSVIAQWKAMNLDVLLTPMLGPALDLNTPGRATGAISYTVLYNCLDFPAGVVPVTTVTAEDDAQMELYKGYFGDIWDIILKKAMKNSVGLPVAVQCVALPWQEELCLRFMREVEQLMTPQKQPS
Put plainly: Activity of partially purified Sprague-Dawley rat FAAH assessed as substrate hydrolysis.

In assay [2] the target is T2, Monoglyceride lipase (Rattus norvegicus) (UniProt Q8R431).
T2 sequence (whole entry): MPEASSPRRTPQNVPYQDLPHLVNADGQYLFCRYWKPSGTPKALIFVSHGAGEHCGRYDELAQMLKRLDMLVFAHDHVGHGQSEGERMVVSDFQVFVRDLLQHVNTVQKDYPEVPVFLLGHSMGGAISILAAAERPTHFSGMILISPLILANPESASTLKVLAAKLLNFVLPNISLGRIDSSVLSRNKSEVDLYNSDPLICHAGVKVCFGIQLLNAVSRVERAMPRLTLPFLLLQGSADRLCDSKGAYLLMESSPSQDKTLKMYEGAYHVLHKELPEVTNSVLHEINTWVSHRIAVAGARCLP
Put plainly: Activity of partially purified Sprague-Dawley rat MGL assessed as substrate hydrolysis.

Assay [3] has as its target Cannabinoid receptor 2 (Mus musculus, UniProt P47936). Put plainly: Displacement of [3H]CP-55940 from mouse spleen CB2 receptor. The class given is tissue-based. In short, it runs like this:
(§1)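 Competition-equilibrium binding against [3H]CP55940, using rat brain membranes for CB1 and mouse spleen membranes for CB2. Some CB1 runs used membranes pretreated with PMSF. IC50 came from nonlinear regression and Ki was calculated from IC50. Points were run in duplicate, with values from single experiments.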

Assay [4] concerns the target Cannabinoid receptor 1 (Rattus norvegicus, UniProt P20272). Put plainly: Displacement of [3H]CP-55940 from rat brain CB1 receptor. In short, it runs like this:
as §1

pKi: −log10 of the molar value.

Cannabinoid receptor 2, sequence (P47936 whole entry): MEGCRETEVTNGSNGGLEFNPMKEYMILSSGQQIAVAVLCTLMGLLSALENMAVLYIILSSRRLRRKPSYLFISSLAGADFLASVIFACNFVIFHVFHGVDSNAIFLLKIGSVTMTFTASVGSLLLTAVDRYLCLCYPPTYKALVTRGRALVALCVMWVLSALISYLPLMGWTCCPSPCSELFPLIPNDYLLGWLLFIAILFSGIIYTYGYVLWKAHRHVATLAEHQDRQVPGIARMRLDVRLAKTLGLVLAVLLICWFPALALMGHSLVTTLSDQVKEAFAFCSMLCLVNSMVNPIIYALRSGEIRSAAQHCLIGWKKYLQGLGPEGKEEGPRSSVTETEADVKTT
Cannabinoid receptor 1, sequence (P20272 whole entry): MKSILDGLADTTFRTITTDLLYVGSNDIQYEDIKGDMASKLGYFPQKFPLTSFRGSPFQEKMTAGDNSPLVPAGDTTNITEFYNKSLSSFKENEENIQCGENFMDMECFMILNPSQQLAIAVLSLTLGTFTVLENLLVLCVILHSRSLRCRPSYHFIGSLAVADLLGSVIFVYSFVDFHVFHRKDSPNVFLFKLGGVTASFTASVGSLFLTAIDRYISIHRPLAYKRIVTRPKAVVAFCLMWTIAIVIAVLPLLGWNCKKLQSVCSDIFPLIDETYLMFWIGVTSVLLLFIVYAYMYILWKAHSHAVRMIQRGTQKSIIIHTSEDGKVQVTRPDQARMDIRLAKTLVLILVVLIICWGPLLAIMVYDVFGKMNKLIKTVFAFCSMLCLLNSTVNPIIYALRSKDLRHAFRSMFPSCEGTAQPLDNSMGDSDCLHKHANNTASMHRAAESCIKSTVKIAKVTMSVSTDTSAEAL

Consider `CCCCC/C=C\C/C=C\C/C=C\C/C=C\CCCC(=O)OC(CO)CO`, for which the figures for the hydrolysis in assay [1] and in assay [2] were 100% and 74%, respectively. Take `CCCCC/C=C\C/C=C\C/C=C\C/C=C\CCCC(=O)O[C@@H]1[C@H](O)CCC[C@@H]1O`: the hydrolysis in assay [1] and in assay [2] was 2% each time. For `CCCCC/C=C\C/C=C\C/C=C\C/C=C\CCCC(=O)O[C@H]1[C@H](O)CCC[C@@H]1O`, the hydrolysis in assay [1] was determined as 78%; in assay [2], 19%. On the same counts, the results for `CCCCC/C=C\C/C=C\C/C=C\C/C=C\CCCC(=O)OC1C(O)CCCC1O` (racemic) are 100% and 1%.

Turning to `CCCCC/C=C\C/C=C\C/C=C\C/C=C\CCCC(=O)OC1C(=O)CCCC1O` (racemic; form 1) [listing 1 of 2 here], the pKi in assay [3] was 6.39.

Consider `CCCCC/C=C\C/C=C\C/C=C\C/C=C\CCCC(=O)OC1C(=O)CCCC1O` (racemic; form 1) [listing 2 of 2 here], for which the hydrolysis in assay [1] worked out at 91%; in assay [2] it was 48%. On the same counts, the results for `CCCCC/C=C\C/C=C\C/C=C\C/C=C\CCCC(=O)OC1C(=O)CCCC1O` (racemic; form 2) are 100% and 8%. `CCCCC/C=C\C/C=C\C/C=C\C/C=C\CCCC(=O)OC1C(O)CCCC1O` (single isomer, unassigned; (+)) [listing 1 of 2 here]: the pKi was 6.43 in assay [3] and 6.44 in assay [4]. On to `CCCCC/C=C\C/C=C\C/C=C\C/C=C\CCCC(=O)OC1C(O)CCCC1O` (single isomer, unassigned; (+)) [listing 2 of 2 here], for which the hydrolysis in assay [1] worked out at 88%; in assay [2], 10%. On to `CCCCC/C=C\C/C=C\C/C=C\C/C=C\CCCC(=O)OC1C(O)CCCC1O` (single isomer, unassigned; (-)) [listing 1 of 2 here], for which the pKi in assay [3] was 5.92; in assay [4] it was 6.11. As for `CCCCC/C=C\C/C=C\C/C=C\C/C=C\CCCC(=O)OC1C(O)CCCC1O` (single isomer, unassigned; (-)) [listing 2 of 2 here], the hydrolysis amounted to 88% in assay [1] and 13% in assay [2].
